Source: ChEMBL document CHEMBL1124066, “Renin inhibitors containing psi[CH2O] pseudopeptide inserts” (J Med Chem, 1988)
*1 amine or outer side, *2 acyl side, *3 side chain or, on linkers, in order; H or OH if unused. Where a SMILES comes first, the peptide text is derived from it. [ ]: non-standard residue; d: D form. The star is where a group is joined. X1 = O=C([C@H](Cc1ccccc1)OC[C@@H]1CCCN1[*:1])[*:2]; X2 = CC(CN[*:1])CC(N)C(O)CC(=O)[*:2]; NHCH2(2-pyridyl) = c1ccc(CN*)nc1; Boc = CC(C)(C)OC(=O)*; For = O=C*

Legend:
[1] = target: T1, Renin (Homo sapiens, UniProt P00797); assay: Inhibition of Human plasma renin; type: cell-free
T1 sequence (P00797 whole entry): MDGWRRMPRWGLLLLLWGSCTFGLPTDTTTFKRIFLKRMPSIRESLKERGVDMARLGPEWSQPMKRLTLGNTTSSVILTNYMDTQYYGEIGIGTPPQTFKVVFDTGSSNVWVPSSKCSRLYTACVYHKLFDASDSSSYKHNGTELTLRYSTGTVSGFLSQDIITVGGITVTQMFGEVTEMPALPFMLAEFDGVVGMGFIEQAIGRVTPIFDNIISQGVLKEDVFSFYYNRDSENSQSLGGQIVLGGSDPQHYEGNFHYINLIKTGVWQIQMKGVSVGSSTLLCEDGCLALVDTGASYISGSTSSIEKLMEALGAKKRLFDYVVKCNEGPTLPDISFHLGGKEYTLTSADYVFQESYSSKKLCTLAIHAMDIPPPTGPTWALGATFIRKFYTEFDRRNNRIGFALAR
Outline: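 Lyophilized human plasma containing 0.1% EDTA was used for angiotensin I generation with phenylmethanesulfonyl fluoride and maleate buffer pH 6.0. Inhibitor was added in a 1% Tween 80/water vehicle, followed by 90 min at 37 °C. Angiotensin I was measured by radioimmunoassay. Percent inhibition was taken against control tubes. IC50 was estimated graphically from 3-4 inhibitor concentrations on a semilog plot.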

[2] = % compound remaining at 60 min in presence of degradative enzyme carboxypeptidase Y (in vitro)
Outline: (§1)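 Enzyme stocks were made in 50 mM Tris-HCl pH 7.5 (stock chymotrypsin 25 units/mL; elastase and carboxypeptidase Y 50 units/mL). Peptide at 0.8 mg/mL in 10% DMSO/Tris received 5 µL enzyme per 0.25 mL and was incubated at 37 °C for 0 or 60 min, then quenched with HPLC solvent B. Reverse-phase HPLC used an acetonitrile gradient. The 204 nm peak height was compared with the 0-min control. Incubations were run in triplicate, each assayed in duplicate.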

[3] = target: Chymotrypsinogen A (Bos taurus) (UniProt P00766); assay: % compound remaining at 60 min in presence of degradative […] (in vitro); outline: as §1
[4] = species on record: Homo sapiens; assay: % compound remaining at 60 min in presence of degradative enzyme elastase (in vitro); type: functional; outline: as §1

| SMILES | IC50 [1] | other results |
| --- | --- | --- |
| CC[C@H](C)[C@H](NC(=O)CC(O)C(N)CC(C)CNC(=O)[C@H](Cc1c[nH]cn1)NC(=O)[C@H](Cc1ccccc1)NC(=O)[C@@H]1CCCN1C(=O)OC(C)(C)C)C(=O)N[C@@H](Cc1ccccc1)C(=O)OC (stereo not given in full) (Boc-PFH[X2]IF-OMe) | 5.8 µM |  |
| CC[C@H](C)[C@H](NC(=O)[C@@H](NCC(O)[C@H](CC(C)C)NC(=O)[C@H](Cc1cnc[nH]1)NC(=O)[C@H](Cc1ccccc1)OC[C@@H]1CCCN1C(=O)[C@H](Cc1cnc[nH]1)NC(=O)OC(C)(C)C)C(C)C)C(=O)NCc1ccccn1 (stereo not given in full) | 3 µM |  |
| CC(C)[C@H](NC(=O)[C@H](Cc1ccccc1)NC(=O)[C@H](Cc1ccccc1)NC(=O)[C@H](Cc1ccccc1)NC(=O)[C@H](Cc1c[nH]cn1)NC(=O)[C@H](Cc1ccccc1)NC(=O)[C@@H]1CCCN1C(=O)[C@H](Cc1c[nH]cn1)NC(=O)[C@@H]1CCCN1)C(=O)N[C@@H](Cc1ccc(O)cc1)C(=O)N[C@@H](CCCCN)C(=O)O [RIP] (H-PHPFHFFFVYK-OH) | 7 µM | Remaining [2]: 2%; Remaining [3]: 3% |
| CC[C@H](C)[C@H](NC(=O)CC(O)C(N)CC(C)CNC(=O)[C@H](Cc1c[nH]cn1)NC(=O)[C@H](Cc1ccccc1)OC[C@@H]1CCCN1C(=O)[C@H](Cc1c[nH]cn1)NC(=O)OC(C)(C)C)C(=O)N[C@@H](Cc1ccccc1)C(=O)OC (stereo not given in full) (Boc-H[X1]H[X2]IF-OMe) | 440 µM |  |
| CC[C@H](C)[C@H](NC(=O)[C@@H](NCC(O)[C@H](CC(C)C)NC(=O)[C@H](Cc1c[nH]cn1)NC(=O)[C@H](Cc1ccccc1)OC[C@@H]1CCCN1C(=O)OC(C)(C)C)C(C)C)C(=O)NCc1ccccn1 (stereo not given in full) | 2.3 µM |  |
| CC[C@H](C)[C@H](NC(=O)CC(O)C(N)CC(C)CNC(=O)[C@H](Cc1cnc[nH]1)NC(=O)[C@H](Cc1ccccc1)NC(=O)[C@@H]1CCCN1C(=O)OC(C)(C)C)C(=O)NCc1ccccn1 (stereo not given in full) (Boc-PFH[X2]I-{NHCH2(2-pyridyl)}) | 4.1 µM |  |
| CC[C@H](C)[C@H](NC(=O)CC(O)C(N)CC(C)CNC(=O)[C@H](Cc1c[nH]cn1)NC(=O)[C@H](Cc1ccccc1)OC[C@@H]1CCCN1C(=O)[C@H](Cc1cn(C=O)c2ccccc12)NC(C)=O)C(=O)N[C@@H](Cc1ccccc1)C(=O)OC (stereo not given in full) (Ac-W(For)[X1]H[X2]IF-OMe) | 330 µM |  |
| CC[C@H](C)[C@H](NC(=O)[C@@H](NCC(O)[C@H](CC(C)C)NC(=O)[C@H](Cc1c[nH]cn1)NC(=O)[C@H](Cc1ccccc1)OC[C@@H]1CCCN1C(=O)[C@H](Cc1ccccc1)NC(=O)OC(C)(C)C)C(C)C)C(=O)NCc1ccccn1 (stereo not given in full) | 1.6 µM |  |
| CC[C@H](C)[C@H](NC(=O)[C@H](CC(C)C)OC[C@H](CC(C)C)NC(=O)[C@H](Cc1cnc[nH]1)NC(=O)[C@H](Cc1ccccc1)NC(=O)[C@@H]1CCCN1C(=O)[C@H](Cc1cnc[nH]1)NC(=O)[C@@H]1CCCN1)C(=O)N[C@@H](Cc1cnc[nH]1)C(=O)N[C@H](CCCCN)C(=O)O | 1.8 µM |  |
| CC[C@H](C)[C@H](NC(=O)[C@@H](OC[C@H](CC(C)C)NC(=O)[C@H](Cc1c[nH]cn1)NC(=O)[C@H](Cc1ccccc1)NC(=O)[C@@H]1CCCN1C(=O)[C@H](Cc1c[nH]cn1)NC(=O)[C@@H]1CCCN1)C(C)C)C(=O)N[C@@H](Cc1c[nH]cn1)C(=O)N[C@H](CCCCN)C(=O)O | 1.7 µM |  |
| CC[C@H](C)[C@H](NC(=O)[C@H](C)OC[C@H](CC(C)C)NC(=O)[C@H](Cc1cnc[nH]1)NC(=O)[C@H](Cc1ccccc1)NC(=O)[C@@H]1CCCN1C(=O)[C@H](Cc1cnc[nH]1)NC(=O)[C@@H]1CCCN1)C(=O)N[C@@H](Cc1cnc[nH]1)C(=O)N[C@H](CCCCN)C(=O)O | 18 µM |  |
| CC[C@H](C)[C@H](NC(=O)CC(O)C(N)CC(C)CNC(=O)[C@H](Cc1cnc[nH]1)NC(=O)[C@H](Cc1ccccc1)OC[C@@H]1CCCN1C(=O)OC(C)(C)C)C(=O)NCc1ccccn1 (stereo not given in full) | 140 µM |  |
| CC[C@H](C)[C@H](NC(=O)[C@@H](NCC(O)[C@H](CC(C)C)NC(=O)[C@H](Cc1cnc[nH]1)NC(=O)[C@H](Cc1ccccc1)NC(=O)[C@@H]1CCCN1C(=O)OC(C)(C)C)C(C)C)C(=O)NCc1ccccn1 (stereo not given in full) | 0.36 µM |  |
| CC[C@H](C)[C@H](NC(=O)CC(O)C(N)CC(C)CNC(=O)[C@H](Cc1cnc[nH]1)NC(=O)[C@H](Cc1ccccc1)OC[C@@H]1CCCN1C(=O)[C@H](Cc1cn(C=O)c2ccccc12)NC(=O)OC(C)(C)C)C(=O)N[C@@H](Cc1ccccc1)C(=O)OC (stereo not given in full) (Boc-W(For)[X1]H[X2]IF-OMe) | 1000 µM |  |
| CC(C)[C@H](NC(=O)[C@H](Cc1ccccc1)NC(=O)[C@H](Cc1ccccc1)NC(=O)[C@H](Cc1c[nH]cn1)NC(=O)[C@H](Cc1ccccc1)NC(=O)[C@@H]1CCCN1C(=O)[C@H](Cc1c[nH]cn1)NC(=O)[C@@H]1CCCN1)C(=O)N[C@@H](Cc1ccc(O)cc1)C(=O)N[C@@H](CCCCN)C(=O)O [RIP] (H-PHPFHFFVYK-OH) |  | Remaining [4]: 13% |
| CC[C@H](C)[C@H](NC(=O)CC(O)C(N)CC(C)CNC(=O)[C@H](Cc1cnc[nH]1)NC(=O)[C@H](Cc1ccccc1)OC[C@@H]1CCCN1C(=O)OC(C)(C)C)C(=O)N[C@@H](Cc1ccccc1)C(=O)OC (stereo not given in full) | 2500 µM |  |
| CC[C@H](C)[C@H](NC(=O)CC(O)C(N)CC(C)CNC(=O)[C@H](Cc1c[nH]cn1)NC(=O)[C@H](Cc1ccccc1)OC[C@@H]1CCCN1C(=O)[C@H](Cc1c[nH]cn1)NC(=O)OC(C)(C)C)C(=O)NCc1ccccn1 (stereo not given in full) | 100 µM |  |
| CC[C@H](C)[C@H](NC(=O)[C@@H](NC[C@H](CC(C)C)NC(=O)[C@H](Cc1c[nH]cn1)NC(=O)[C@H](Cc1ccccc1)NC(=O)[C@@H]1CCCN1C(=O)[C@H](Cc1c[nH]cn1)NC(=O)[C@@H]1CCCN1)C(C)C)C(=O)N[C@@H](Cc1c[nH]cn1)C(=O)N[C@H](CCCCN)C(=O)O | 0.05 µM |  |
